This assay concerns CaM (Calmodulin-agarose). Description: CaM-agarose pulldown of TRPA1 constructs. It is filed as binding. The settings on record: MBP-tagged constructs, absence or presence of Ca2+; four independent experiments. In a few lines:
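HEK293T cells were transfected with tagged TRPA1 constructs and lysed after 16-24 h in Tris pH 8.0 buffer containing 5 mM DDM and 500 µM EGTA. Free Ca²⁺ was set with CaCl₂, calculated from EGTA constants. 100 µg lysate was incubated with CaM-agarose for 1 h at 4 °C, washed, then eluted with 5 mM EGTA. Detection was by anti-FLAG or anti-MBP immunoblot, with tubulin input control. Enrichment is relative to the maximum within each replicate.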

B1: WT C. elegans TRPA1: WT C. elegans TRPA1, MBP-tagged (protein)
chain: MSKKSLGLDVRLELEGLISNDDTIRSEKDGRQASIFRVAELDARTEADNLRSIIHQSAREGNVNALQEALLKAPLAVNAQDGDFMTPLHYAARYGNYDAVKLLLSKNALPNTKNREGDTPLHIASKYIYGYSDICSIIDEDQADSARKYNTATKKIINALVSENAEIDPVNKYQLTPLHYAAMKSNFSALHALIKLKADVDAEDDNKMTPLLLACVHGSQEIIQELIKANSNVTKRDQRLNTVFHIVALRGEPEYLEMMMDHDPVEAIKALNLFNNEKKTPLRMAVEGNHPETLKKILQMEKKNSCKWMDREKELIHFAAEKGFLEVLKALVEAGGNKNELNEVKAVPLHVAAQMNQLEVVSYLIEEEKDNIDVVDEQGLTPLMMAVTHDSKKCVEYLIAKKANLTITDKDERTPVFIGAKFNALSSVEYILDHLRKKNKETERSALKSPTRNTLRIVSEDVRRTMVNMVDRDQNTPMHIVASNGYLEMMQLLQKHGASITQVNEDEETALHRAAIGGQTGAVRQLLEWDIRLLLMKDEMGNSALHLAARSGHDATTKVLLDNGADKEAKNSYQKTPLQVAVDSGKLETCQRLVAKGAQIESSSDTKTVLHTAAFYGNESIVRYFIAEGVTIDRRDEEGKTAFDIACENDHKDVARAFLETDQWKNLMIPCDVIPLDKHRNPVNMKRRTPFRTLLTKFPELASFVMDNCIEKSKEETDSTQSVAYNFEFLDDTYMMRCVSDDGTGEQLIGCKSAYDEDFKLEKDAQSYASNYDRVYKYHPLKLMADAEKLHLLNHPLSKALLKYKWNRLGRPMYYFALFMYLVFIVSLTQYVRHTKAPYNVWNEESYYDSEYFDENETCPQINTTKPDVVWKIIIQTLAVCQILVECFQLFQRKFAYLVNWENWIDCFIYSTALITVYDFSECSATSGVRQNWQWILAALCIFFGWINLLFMIRKMPRFGIFVVMFVDIVKTFFRFFPVFVLFIIAFSSSFYVILQNRPEFSTIFMSPLKTTVMMIGEFEFTGIFHGDETTHAEKMFGPAHTAVACALFFFFCIIMTILLMNLLVGLAVDDIKGVQEKAELKRLAMQVDLVLQIEASLHFFIQRTKKYATCRYATFPYGKLHKTGFAGWWSNFRRRFGLSVSTDPEIDEMYEREAEFTSEMTQKLQNQAAKLKNIQENIDVMYEKQVRLEAIIAKLATGLNINIELEEKDN
For B1, the “CaM binding of TRPA1 species orthologues” value was “failed to bind CaM”.
